According to ChEMBL document CHEMBL1122829, “Antimicrobial and cytotoxic properties of 9,10-dihydrophenanthrenes: structure-activity studies on juncusol” (J Med Chem, 1985):
In brackets after ≈: the same amount, converted by molar mass. One block for each compound: values may come before it. Activity calls are given as the source filed them. The calls are words filed in the database; no cut-off is given here.

Key:
[1] = test system: Mycolicibacterium smegmatis; assay: In vitro antimicrobial activity against Mycobacterium smegmatis ATCC 607 tested at 100-0.1 ug/mL; i=Inactive at highest concentration; format: functional, organism-based
Procedure, shortened: (§1)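 Agar dilution/streak method; MIC (μg/mL) read as lowest concentration inhibiting growth. Each organism was streaked on agar plates holding serial dilutions of test agent over the range given in the line. "i" means no inhibition at the top concentration tested.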

Staphylococcus aureus [2] = assay: In vitro antimicrobial activity against, Staphylococcus aureus ATCC 13709 tested at 100-0.1 ug/mL; i=Inactive at highest concentration; format: functional, organism-based; procedure, shortened: as §1
Candida albicans [3] = assay: In vitro antimicrobial activity against Candida albicans ATCC 10231, tested at 100-0.1 ug/mL; i=Inactive at highest concentration; format: functional, organism-based; procedure, shortened: as §1
Klebsiella pneumoniae [4] = assay: In vitro antimicrobial activity against,Klebsiella pneumoniae ATCC 10031 tested at 100-0.1 ug/mL; i=Inactive at highest concentration; format: functional, organism-based; procedure, shortened: as §1
Candida albicans [5] = assay: In vitro antimicrobial activity against Candida albicans ATCC 10231, tested at 100-0.1 ug/mL; format: functional; procedure, shortened: as §1
Klebsiella pneumoniae [6] = assay: In vitro antimicrobial activity against Klebsiella pneumoniae ATCC 10031,tested at 100-0.1 ug/mL; format: functional; procedure, shortened: as §1
Homo sapiens = organism: Homo sapiens; assay: In vitro cytotoxic activity against, human lymphoblastic leukemia cell culture (CCRF-CEM); format: functional
Staphylococcus aureus [7] = assay: In vitro antimicrobial activity against, Staphylococcus aureus ATCC 13709,tested at 100-0.1 ug/mL; format: functional; procedure, shortened: as §1
B16 [8] = assay: In vitro cytotoxic activity against,B-16 mouse melanoma (B-16); format: functional, cell-based
Procedure, shortened: (§2)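 B16 cells: 1×10^4 cells per well seeded in DMEM with 5% bovine serum and grown 48 h at 37 °C under 5% CO2. Agent was added from a 10 mg/mL stock in 95% ethanol via 2× medium and incubated a further 48 h. Cells were detached with 0.01% trypsin/0.1% EDTA in PBS for 5 min at 37 °C and counted. IC50 is the dose giving 50% of control cell count, taken from count versus concentration plots.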

[9] = test system: Mycolicibacterium smegmatis; assay: In vitro antimicrobial activity against Mycobacterium smegmatis ATCC 607,tested at 100-0.1 ug/mL; format: functional; procedure, shortened: as §1
L1210 [10] = assay: In vitro cytotoxic activity against,L-1210 mouse lymphocytic leukemia cell culture (ATCC CCL-219); format: functional, cell-based
Procedure, shortened: (§3)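 L1210 (ATCC 219) cells: 1×10^4 cells per well seeded in DMEM with 5% bovine serum and grown 48 h at 37 °C under 5% CO2. Agent was added from a 10 mg/mL stock in 95% ethanol via 2× medium and incubated a further 48 h. The nonadherent cells were dispersed by pipetting, diluted in balanced salts solution and counted by hemocytometer or Coulter counter. IC50 is the dose giving 50% of control count.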

Klebsiella pneumoniae [11] = assay: In vitro antimicrobial activity against Klebsiella pneumoniae ATCC 10031,tested at 100-0.1 ug/mL; Inactive at highest concentration; format: functional, organism-based; procedure, shortened: as §1
Candida albicans [12] = assay: In vitro antimicrobial activity against Candida albicans ATCC 10231, tested at 50-0.1 ug/mL; i=Inactive at highest concentration; format: functional, organism-based; procedure, shortened: as §1
[13] = test system: Mycolicibacterium smegmatis; assay: In vitro antimicrobial activity against Mycobacterium smegmatis ATCC 607,tested at 50-0.1 ug/mL; format: functional; procedure, shortened: as §1
Staphylococcus aureus [14] = assay: In vitro antimicrobial activity against, Staphylococcus aureus ATCC 13709,tested at 50-0.1 ug/mL;; format: functional; procedure, shortened: as §1
Klebsiella pneumoniae [15] = assay: In vitro antimicrobial activity against Klebsiella pneumoniae ATCC 10031,tested at 50-0.1 ug/mL; i=Inactive at highest concentration; format: functional, organism-based; procedure, shortened: as §1
Staphylococcus aureus [16] = assay: In vitro antimicrobial activity against, Staphylococcus aureus ATCC 13709,tested at 50-0.1 ug/mL; format: functional; procedure, shortened: as §1
Candida albicans [17] = assay: In vitro antimicrobial activity against Candida albicans ATCC 10231, tested at 25-0.1 ug/mL; i=Inactive at highest concentration; format: functional, organism-based; procedure, shortened: as §1
Staphylococcus aureus [18] = assay: In vitro antimicrobial activity against, Staphylococcus aureus ATCC 13709,tested at 25-0.1 ug/mL; format: functional; procedure, shortened: as §1
Klebsiella pneumoniae [19] = assay: In vitro antimicrobial activity against Klebsiella pneumoniae ATCC 10031,tested at 25-0.1 ug/mL; i=Inactive at highest concentration; format: functional, organism-based; procedure, shortened: as §1
[20] = test system: Mycolicibacterium smegmatis; assay: In vitro antimicrobial activity against Mycobacterium smegmatis ATCC 607,tested at 25-0.1 ug/mL; format: functional; procedure, shortened: as §1
Staphylococcus aureus [21] = assay: In vitro antimicrobial activity against Staphylococcus aureus ATCC 13709,tested at 100-0.1 ug/mL; format: functional; procedure, shortened: as §1
Klebsiella pneumoniae [22] = assay: In vitro antimicrobial activity against Klebsiella pneumoniae ATCC 10031,tested at 100-0.1 ug/mL; i=Inactive at highest concentration; format: functional, organism-based; procedure, shortened: as §1
[23] = test system: Mycolicibacterium smegmatis; assay: In vitro antimicrobial activity against Mycobacterium smegmatis ATCC 607,tested at 100-0.1 ug/mL; i=Inactive at highest concentration; format: functional, organism-based; procedure, shortened: as §1
Staphylococcus aureus [24] = assay: In vitro antimicrobial activity against, Staphylococcus aureus ATCC 13709,tested at 100-0.1 ug/mL; i=Inactive at highest concentration; format: functional, organism-based; procedure, shortened: as §1
B16 [25] = assay: In vitro cytotoxic activity against B-16 mouse melanoma (B-16); format: functional, cell-based; procedure, shortened: as §2
L1210 [26] = assay: In vitro cytotoxic activity against L-1210 mouse lymphocytic leukemia cell culture (ATCC CCL-219); format: functional, cell-based; procedure, shortened: as §3
[27] = test system: Mycolicibacterium smegmatis; assay: In vitro antimicrobial activity against Mycobacterium smegmatis ATCC 607 tested at 25-0.1 ug/mL; format: functional; procedure, shortened: as §1
Candida albicans [28] = assay: In vitro antimicrobial activity against Candida albicans ATCC 10231 tested at 25-0.1 ug/mL; i=Inactive at highest concentration; format: functional, organism-based; procedure, shortened: as §1
Klebsiella pneumoniae [29] = assay: In vitro antimicrobial activity against Klebsiella pneumoniae ATCC 10031 tested at 25-0.1 ug/mL; i=Inactive at highest concentration; format: functional, organism-based; procedure, shortened: as §1
Staphylococcus aureus [30] = assay: In vitro antimicrobial activity against, Staphylococcus aureus ATCC 13709 tested at 25-0.1 ug/mL; format: functional
Procedure, shortened: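 Agar-dilution/streak assay giving the MIC in μg/mL, run against S. aureus ATCC 13709 within a seven-organism panel.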

Structure (SMILES): Cc1cc2c(cc1O)CCc1ccccc1-2
MIC (Candida albicans [5]): 6.25 µg/mL (≈ 29.7 µM)
MIC (Klebsiella pneumoniae [11]): inactive
MIC (Staphylococcus aureus [7]): 25 µg/mL (≈ 119 µM)
IC50 (B16 [8]): 27.5 µg/mL (≈ 131 µM)
MIC [9]: 3.12 µg/mL (≈ 14.8 µM)
IC50 (L1210 [10]): 24.5 µg/mL (≈ 117 µM)

Structure (SMILES): CC[N+](CC)(CC)Cc1cc2c(cc1OC)CCc1ccccc1-2.[Br-]
MIC (Candida albicans [12]): inactive
MIC (Staphylococcus aureus [16]): 25 µg/mL
MIC [13]: 25 µg/mL
MIC (Klebsiella pneumoniae [15]): inactive

Structure (SMILES): COc1cc2c(cc1C[N+](C)(C)CSc1ccccc1)CCc1ccccc1-2.[Br-]
MIC (Candida albicans [17]): inactive
MIC (Staphylococcus aureus [18]): 6.25 µg/mL
MIC (Klebsiella pneumoniae [19]): inactive
MIC [20]: 3.12 µg/mL

Structure (SMILES): COc1cc2c(cc1C[N+](C)(C)CSc1ccccc1)-c1ccccc1CC2.[Br-]
MIC (Candida albicans [5]): 12.5 µg/mL
MIC (Klebsiella pneumoniae [6]): 25 µg/mL
IC50 (Homo sapiens): 1.4 µg/mL
MIC (Staphylococcus aureus [7]): 1.56 µg/mL
IC50 (B16 [8]): 0.5 µg/mL
MIC [9]: 1.56 µg/mL
IC50 (L1210 [10]): 3.7 µg/mL

Structure (SMILES): COc1ccccc1C[N+](C)(C)CSc1ccccc1.[Br-]
MIC (Staphylococcus aureus [21]): 50 µg/mL
MIC (Candida albicans [5]): 100 µg/mL
MIC (Klebsiella pneumoniae [22]): inactive
MIC [9]: 50 µg/mL

Structure (SMILES): C=Cc1c(C)c(O)cc2c1-c1ccc(O)c(C)c1CC2
IC50 (B16 [25]): 12.5 µg/mL (≈ 46.9 µM)
IC50 (L1210 [26]): 13.8 µg/mL (≈ 51.8 µM)
MIC [27]: 12.5 µg/mL (≈ 46.9 µM)
MIC (Candida albicans [28]): inactive
MIC (Klebsiella pneumoniae [29]): inactive
MIC (Staphylococcus aureus [30]): 25 µg/mL (≈ 93.9 µM)

Continued, in another order:

MIC [1]: inactive
MIC (Staphylococcus aureus [2]): inactive
MIC (Candida albicans [3]): inactive
MIC (Klebsiella pneumoniae [4]): inactive
Structure (SMILES): C=Cc1c(C)c(OC)cc2c1-c1ccc(OC)c(C)c1CC2

MIC (Candida albicans [5]): 3.12 µg/mL
MIC (Klebsiella pneumoniae [6]): 12.5 µg/mL
MIC (Staphylococcus aureus [7]): 1.56 µg/mL
MIC [9]: 1.56 µg/mL
Structure (SMILES): COc1cc2c(cc1C[N+](C)(C)CSc1ccccc1)-c1ccc(OC)c(C)c1CC2.[Br-]
IC50 (Homo sapiens): 0.9 µg/mL
IC50 (B16 [8]): 0.3 µg/mL
IC50 (L1210 [10]): 1.3 µg/mL

MIC (Candida albicans [12]): inactive
MIC [13]: 25 µg/mL (≈ 93.2 µM)
MIC (Staphylococcus aureus [14]): 50 µg/mL (≈ 186 µM)
MIC (Klebsiella pneumoniae [15]): inactive
Structure (SMILES): COC(=O)c1cc2c(cc1OC)CCc1ccccc1-2

MIC [23]: inactive
MIC (Staphylococcus aureus [24]): inactive
MIC (Klebsiella pneumoniae [22]): inactive
MIC (Candida albicans [3]): inactive
Structure (SMILES): COc1cc2c(cc1C)-c1ccc(OC)c(C)c1CC2

MIC (Candida albicans [5]): 100 µg/mL (≈ 446 µM)
MIC (Staphylococcus aureus [24]): inactive
MIC (Klebsiella pneumoniae [22]): inactive
MIC [9]: 25 µg/mL (≈ 111 µM)
Structure (SMILES): COc1cc2c(cc1C)-c1ccccc1CC2

MIC (Candida albicans [12]): inactive
MIC (Staphylococcus aureus [16]): 25 µg/mL (≈ 105 µM)
MIC [13]: 3.12 µg/mL (≈ 13.1 µM)
MIC (Klebsiella pneumoniae [15]): inactive
Structure (SMILES): CCc1cc2c(cc1OC)-c1ccccc1CC2

MIC (Candida albicans [5]): 50 µg/mL (≈ 208 µM)
MIC (Klebsiella pneumoniae [6]): 50 µg/mL (≈ 208 µM)
MIC (Staphylococcus aureus [7]): 12.5 µg/mL (≈ 52 µM)
MIC [9]: 6.25 µg/mL (≈ 26 µM)
Structure (SMILES): Cc1cc2c(cc1O)CCc1c-2ccc(O)c1C
IC50 (Homo sapiens): 9.3 µg/mL (≈ 38.7 µM)
IC50 (B16 [8]): 17.5 µg/mL (≈ 72.8 µM)
IC50 (L1210 [10]): 10.2 µg/mL (≈ 42.4 µM)
